# In ChEMBL document CHEMBL3425441 (J Med Chem, 2015):
# Legend:
# [1] = Metabolic stability in rat liver microsomes at 10 uM after 3 hrs by LC/MS analysis; type: ADME; settings: read-out: Stability
# [2] = Cytotoxicity against human U937 cells assessed as cell death after 72 hrs by sulforhodamine B assay; settings: U-937, 72 h
# Mus musculus [3] = experiment: Toxicity in C57BL/6 mouse at 200 mg/kg, ip measured over 24 hrs; type: organism-based; set-up: dose 200 mg/kg, route intraperitoneal; settings: in vivo
# How it was run: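 Tolerability: C57BL/6 mice aged 8-10 weeks, n = 3 per cohort, given a single 200 mg/kg i.p. dose formulated at 5 mg/mL in 200 mg/mL HPβCD, pH 5.5. Signs classed as excitatory or depressive and graded mild to severe.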
# [4] = Metal chelating activity of the compound assessed as zinc complex formation after 5 mins by EGTA fluorescence titration Assay; type: physicochemical
# [5] = biological target: T1, Caspase-3/Caspase-7 (Homo sapiens) (UniProt P42574+P55210); experiment: Activation of Caspase 3/7 in human U937 cells assessed as cleavage of Ac-DEVD-AFC at 30 uM after 16 hrs by fluorescence assay relative to control; type: cell-based; settings: U-937
# Serum [6] = experiment: Drug uptake in C57/BL6 mouse serum at 25 mg/kg, iv measured after 8 hrs by LC/MS/MS analysis; type: ADME, organism-based; set-up: dose 25 mg/kg, route intravenous; settings: in vivo
# How it was run: (§1)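 Mouse PK: C57/BL6 mice, n = 2 per cohort per time point, 25 mg/kg given by tail vein injection or oral gavage; formulated at 5 mg/mL in 200 mg/mL HPβCD, pH 5.5. Mice sacrificed at set times, blood collected, EDTA plasma frozen at -80°C. Levels measured by LC/MS/MS (Polar-RP column, formic acid/methanol gradient, negative ESI) against an internal standard.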
# Jurkat = experiment: Cytotoxicity against human Jurkat cells assessed as cell death after 72 hrs by sulforhodamine B assay; type: functional, cell-based
# How it was run: (§2)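 Jurkat plated at 25,000 cells/well; GL-1 and EL4 at 15,000 cells/well. Nine half-log doses, 0.01–100 µM, in triplicate. SRB staining after TCA fixation, absorbance 510 nm. Percent death normalized to a positive death control (100%) and DMSO (0%). Logistic fit gives IC50, mean of three experiments ± s.e.m.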
# [7] = Cytotoxicity against dog OSW cells assessed as cell death after 72 hrs by sulforhodamine B assay; type: functional, cell-based; settings: Canis lupus familiaris
# Mus musculus [8] = experiment: Elimination half life in C57/BL6 mouse at 25 mg/kg, iv and po by LC/MS/MS analysis; type: ADME, organism-based; set-up: dose 25 mg/kg, route oral; settings: in vivo
# [9] = Cytotoxicity against dog GL1 cells assessed as cell death after 72 hrs by sulforhodamine B assay; type: functional, cell-based; settings: Canis lupus familiaris; how it was run: as §2
# U-937 [10] = experiment: Induction of apoptosis in human U937 cells assessed as necrotic cells at 50 uM after 12 hrs by annexin V-FITC/propidium iodide staining-based flow cytometric analysis relative to control; type: functional
# U-937 [11] = experiment: Induction of apoptosis in human U937 cells assessed as early apoptotic cells at 50 uM after 12 hrs by annexin V-FITC/propidium iodide staining-based flow cytometric analysis (reference value: 2%); type: functional
# EL4 = experiment: Cytotoxicity against mouse EL4 cells assessed as cell death after 72 hrs by sulforhodamine B assay; type: functional, cell-based; settings: EL4, 72 h; how it was run: as §2
# U-937 [12] = experiment: Induction of apoptosis in human U937 cells assessed as viable cells at 50 uM after 12 hrs by annexin V-FITC/propidium iodide staining-based flow cytometric analysis (reference value: 96%); type: functional; settings: U-937, 12 h, read-out: Activity
# [13] = AUC in C57/BL6 mouse at 25 mg/kg, po by LC/MS/MS analysis; type: ADME, organism-based; set-up: dose 25 mg/kg, route oral; settings: plasma
# U-937 [14] = experiment: Induction of apoptosis in human U937 cells assessed as late apoptotic cells at 50 uM after 12 hrs by annexin V-FITC/propidium iodide staining-based flow cytometric analysis (reference value: 2%); type: functional
# [15] = AUC in C57/BL6 mouse at 25 mg/kg, iv by LC/MS/MS analysis; type: ADME, organism-based; set-up: dose 25 mg/kg, route intravenous; settings: plasma
# [16] = Oral bioavailability in C57/BL6 mouse at 25 mg/kg by LC/MS/MS analysis; type: ADME, organism-based; settings: in vivo
# [17] = biological target: T1, Caspase-3/Caspase-7 (Homo sapiens); experiment: Activation of Caspase 3/7 in human U937 cells assessed as cleavage of Ac-DEVD-AFC at 1 uM after 16 hrs by fluorescence assay relative to control; type: cell-based; settings: U-937
# How it was run: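 U-937 cells, 50,000/well in phenol red-free RPMI-1640 with 10% FBS, preincubated 15 h at 37°C. Compound added from a 3x solution in media and tested in six wells. Lysis/caspase buffer contains 20 µM Ac-DEVD-AFC. […] 16 h slopes normalized to 0 h (0%) and staurosporine 16 h (100%).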
# Serum [18] = experiment: Drug uptake in C57/BL6 mouse serum at 25 mg/kg, iv measured after 5 to 6 hrs by LC/MS/MS analysis; type: ADME, organism-based; set-up: dose 25 mg/kg, route intravenous; settings: in vivo; how it was run: as §1
# [19] = Elimination half life in dog at 1 mg/kg, iv; type: ADME, organism-based, Canis lupus familiaris; set-up: dose 1 mg/kg, route intravenous; settings: in vivo, read-out: beta t1/2 (converted)
# Liver microsome = experiment: Drug metabolism in rat liver microsomes assessed as formation of N-dealkylated, dihydroxylated and multiple monooxygenated products at 10 uM after 3 hrs by LC/MS analysis; type: ADME
# T1 sequence (P42574 whole entry, looked up): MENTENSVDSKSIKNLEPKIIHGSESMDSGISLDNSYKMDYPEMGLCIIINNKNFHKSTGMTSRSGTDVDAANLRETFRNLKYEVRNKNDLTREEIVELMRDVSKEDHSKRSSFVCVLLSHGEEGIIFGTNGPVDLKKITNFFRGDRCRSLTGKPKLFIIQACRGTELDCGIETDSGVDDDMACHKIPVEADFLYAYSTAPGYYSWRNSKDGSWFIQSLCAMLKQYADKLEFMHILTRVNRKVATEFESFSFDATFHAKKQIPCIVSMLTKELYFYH
# T1 sequence (P55210 whole entry, looked up): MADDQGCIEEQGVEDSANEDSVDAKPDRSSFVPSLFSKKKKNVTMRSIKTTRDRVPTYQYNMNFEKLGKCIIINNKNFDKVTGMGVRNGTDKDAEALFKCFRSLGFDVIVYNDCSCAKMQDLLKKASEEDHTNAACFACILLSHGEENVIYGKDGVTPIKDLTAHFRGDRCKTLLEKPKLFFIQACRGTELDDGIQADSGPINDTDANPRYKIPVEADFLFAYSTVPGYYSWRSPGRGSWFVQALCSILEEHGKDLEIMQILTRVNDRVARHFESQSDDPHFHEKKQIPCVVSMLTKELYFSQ
SMILES,"remaining at 3 h, 10 µM [1]",IC50 [2],also measured
CCCc1cc(F)cc(/C=N/NC(=O)CN2CCN(C(=O)c3ccc(F)cc3)CC2)c1O,67%,7.5 µM,Activity (Mus musculus [3]): Toxic
CCCc1cc(F)cc(/C=N/NC(=O)CN2CCN(C(=O)c3ccc(C(F)(F)F)cc3)CC2)c1O,64%,,
O=C(CN1CCN(Cc2ccccc2)CC1)N/N=C/c1ccccc1,,,Kd [4]: > 1000 µM; Activity [5]: 3%
N#Cc1ccc(C(=O)N2CCN(CC(=O)N/N=C/c3cc(F)ccc3O)CC2)cc1,88%,15.3 µM,
CCCc1cccc(/C=N/NC(=O)CN2CCN(C(=O)c3ccc(C#N)cc3)CC2)c1O,61%,12.8 µM,
C=CCc1cccc(/C=N/NC(=O)CN2CCN(C(=O)c3ccc(C(F)(F)F)cc3)CC2)c1O,85%,,
O=C(CN1CCN(C(=O)c2ccc(C(F)(F)F)cc2)CC1)N/N=C/c1cc(F)ccc1O,87%,8.7 µM,Activity (Mus musculus [3]): Non-toxic
C=CCc1cc(F)cc(/C=N/NC(=O)CN2CCN(Cc3ccc(S(N)(=O)=O)cc3)CC2)c1O,89%,,
CCCc1cc(F)cc(/C=N/NC(=O)CN2CCN(C(=O)c3ccc(C#N)cc3)CC2)c1O,66%,,Drug uptake (Serum [6]): Active
C=CCc1cc(F)cc(/C=N/NC(=O)CN2CCN(C(=O)c3ccc(F)cc3)CC2)c1O,92%,8.5 µM,Activity (Mus musculus [3]): Toxic
C=CCc1cccc(/C=N/NC(=O)CN2CCN(C(=O)c3ccc(F)cc3)CC2)c1O,86%,10.2 µM,IC50 (Jurkat): 4 µM; IC50 [7]: 9.3 µM; Activity (Mus musculus [3]): Non-toxic; beta t1/2 (Mus musculus [8]): 89.5 min; IC50 [9]: 3000 nM; Activity (U-937 [10]): 2%; Activity (U-937 [11]): 27%; Drug uptake (Serum [6]): Active; IC50 (EL4): 6.5 µM; viability at 50 µM (U-937 [12]): 49%; AUC [13]: 1540 ng·h/mL; Activity (U-937 [14]): 22%; Kd [4]: 0.00146 µM; Activity [5]: 64%; AUC [15]: 6040 ng·h/mL; bioavailability [16]: 25.6%
CCCc1cccc(/C=N/NC(=O)CN2CCN(C(=O)c3ccc(C(F)(F)F)cc3)CC2)c1O,64%,,
CCCc1cc(F)cc(/C=N/NC(=O)CN2CCN(Cc3ccc(C(F)(F)F)cc3)CC2)c1O,40%,,
CN[C@@H]1C[C@H]2O[C@@](C)([C@@H]1OC)n1c3ccccc3c3c4c(c5c6ccccc6n2c5c31)C(=O)NC4,,,Activity [17]: 100%
C=CCc1cc(F)cc(/C=N/NC(=O)CN2CCN(C(=O)c3ccc(C(F)(F)F)cc3)CC2)c1O,90%,,
CCCc1cc(F)cc(/C=N/NC(=O)CN2CCN(Cc3ccc(S(N)(=O)=O)cc3)CC2)c1O,62%,,
C=CCc1cccc(/C=N/NC(=O)CN2CCN(C(=O)c3ccc(C#N)cc3)CC2)c1O,90%,13.1 µM,
O=C(CN1CCN(C(=O)c2ccc(F)cc2)CC1)N/N=C/c1cc(F)ccc1O,86%,15.3 µM,
C=CCc1cc(F)cc(/C=N/NC(=O)CN2CCN(C(=O)c3ccc(C#N)cc3)CC2)c1O,95%,,Drug uptake (Serum [6]): Active
C=CCc1cccc(/C=N/NC(=O)CN2CCN(Cc3ccccc3)CC2)c1O [PAC-1],38%,10.2 µM,IC50 (Jurkat): 4.4 µM; IC50 [7]: 10 µM; Activity (Mus musculus [3]): Toxic; beta t1/2 (Mus musculus [8]): 24.6 min; IC50 [9]: 3000 nM; Drug uptake (Serum [18]): Not Active; Activity (U-937 [10]): 5%; Activity (U-937 [11]): 22%; half-life [19]: 126 min; IC50 (EL4): 6.5 µM; viability at 50 µM (U-937 [12]): 54%; Drug metabolism (Liver microsome): metabolite_detected; AUC [13]: 527 ng·h/mL; Activity (U-937 [14]): 19%; Kd [4]: 0.00128 µM; Activity [5]: 87%; AUC [15]: 3510 ng·h/mL; bioavailability [16]: 15.1%
CCCc1cccc(/C=N/NC(=O)CN2CCN(C(=O)c3ccc(F)cc3)CC2)c1O,69%,7.3 µM,

# Continued, in another order:
"remaining at 3 h, 10 µM [1]",SMILES,IC50 [2],also measured
49%,CCCc1cc(F)cc(/C=N/NC(=O)CN2CCN(Cc3ccccc3)CC2)c1O,8.9 µM,
86%,CCCc1cc(F)cc(/C=N/NC(=O)CN2CCN(C(=O)c3ccccc3)CC2)c1O,12.3 µM,
56%,C=CCc1cc(F)cc(/C=N/NC(=O)CN2CCN(Cc3ccccc3)CC2)c1O,9.5 µM,
65%,C=CCc1cc(F)cc(/C=N/NC(=O)CN2CCN(Cc3ccc(C#N)cc3)CC2)c1O,12.7 µM,
30%,O=C(CN1CCN(Cc2ccc(C(F)(F)F)cc2)CC1)N/N=C/c1cc(F)ccc1O,4.7 µM,
71%,CCCc1cccc(/C=N/NC(=O)CN2CCN(C(=O)c3ccccc3)CC2)c1O,9.4 µM,
16%,C=CCc1cccc(/C=N/NC(=O)CN2CCN(Cc3ccc(C(F)(F)F)cc3)CC2)c1O,,
31%,C=CCc1cccc(/C=N/NC(=O)CN2CCN(Cc3ccc(F)cc3)CC2)c1O,11.1 µM,
30%,CCCc1cccc(/C=N/NC(=O)CN2CCN(Cc3ccccc3)CC2)c1O,9.6 µM,
88%,O=C(CN1CCN(C(=O)c2ccccc2)CC1)N/N=C/c1cc(F)ccc1O,15.7 µM,
64%,O=C(CN1CCN(Cc2ccccc2)CC1)N/N=C/c1cc(F)ccc1O,17 µM,
48%,CCCc1cc(F)cc(/C=N/NC(=O)CN2CCN(Cc3ccc(F)cc3)CC2)c1O,7.5 µM,
48%,C=CCc1cccc(/C=N/NC(=O)CN2CCN(Cc3ccc(C#N)cc3)CC2)c1O,13.7 µM,
15%,CCCc1cccc(/C=N/NC(=O)CN2CCN(Cc3ccc(C(F)(F)F)cc3)CC2)c1O,,
57%,C=CCc1cc(F)cc(/C=N/NC(=O)CN2CCN(Cc3ccc(F)cc3)CC2)c1O,10.3 µM,
24%,CCCc1cccc(/C=N/NC(=O)CN2CCN(Cc3ccc(F)cc3)CC2)c1O,10 µM,
84%,C=CCc1cccc(/C=N/NC(=O)CN2CCN(Cc3ccc(S(N)(=O)=O)cc3)CC2)c1O,,Drug uptake (Serum [18]): Not Active
30%,CCCc1cccc(/C=N/NC(=O)CN2CCN(Cc3ccc(C#N)cc3)CC2)c1O,9 µM,
49%,C=CCc1cc(F)cc(/C=N/NC(=O)CN2CCN(Cc3ccc(C(F)(F)F)cc3)CC2)c1O,,
93%,C=CCc1cc(F)cc(/C=N/NC(=O)CN2CCN(C(=O)c3ccccc3)CC2)c1O,8.6 µM,IC50 (Jurkat): 4.1 µM; IC50 [7]: 10 µM; Activity (Mus musculus [3]): Non-toxic; beta t1/2 (Mus musculus [8]): 120.5 min; IC50 [9]: 3400 nM; Activity (U-937 [10]): 7%; Activity (U-937 [11]): 20%; Drug uptake (Serum [6]): Active; IC50 (EL4): 7.3 µM; viability at 50 µM (U-937 [12]): 54%; AUC [13]: 428 ng·h/mL; Activity (U-937 [14]): 19%; Kd [4]: 0.00107 µM; Activity [5]: 67%; AUC [15]: 4850 ng·h/mL; bioavailability [16]: 8.5%
49%,CCCc1cc(F)cc(/C=N/NC(=O)CN2CCN(Cc3ccc(C#N)cc3)CC2)c1O,11.2 µM,
89%,C=CCc1cccc(/C=N/NC(=O)CN2CCN(C(=O)c3ccccc3)CC2)c1O,12.1 µM,
61%,CCCc1cccc(/C=N/NC(=O)CN2CCN(Cc3ccc(S(N)(=O)=O)cc3)CC2)c1O,,
